Experiments:
[1] = Oral bioavailability in cynomolgus monkey at 5 mg/kg by LC-MS/MS method; format: ADME, organism-based, Macaca fascicularis; conditions: in vivo
Method in brief: (§1)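 Non-naïve male cynomolgus monkeys, at least 2 years old, n = 3 per route. Given 1 mg/kg i.v. in EtOH/PEG400/water (20/15/65) or 5 mg/kg p.o. in 0.5% methylcellulose, 0.2% Tween 80; oral groups fasted. Plasma (K2EDTA) collected pre-dose to 24 h. Analysed by non-validated LC-MS/MS.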

[2] = Apparent permeability from apical side to basolateral side in MDCK cells at 10 uM measured after 180 mins by LC-MS/MS analysis; format: ADME, cell-based, Canis lupus familiaris; conditions: dog
[3] = molecular target: Chromatin remodeling regulator CECR2 (Homo sapiens, UniProt Q9BXF3); assay: Displacement of biotinylated histone H3K14 peptide ligand from human recombinant His-tagged CECR2 measured after 10 mins by TR-FRET assay
Chain of Chromatin remodeling regulator CECR2 (Q9BXF3 whole entry): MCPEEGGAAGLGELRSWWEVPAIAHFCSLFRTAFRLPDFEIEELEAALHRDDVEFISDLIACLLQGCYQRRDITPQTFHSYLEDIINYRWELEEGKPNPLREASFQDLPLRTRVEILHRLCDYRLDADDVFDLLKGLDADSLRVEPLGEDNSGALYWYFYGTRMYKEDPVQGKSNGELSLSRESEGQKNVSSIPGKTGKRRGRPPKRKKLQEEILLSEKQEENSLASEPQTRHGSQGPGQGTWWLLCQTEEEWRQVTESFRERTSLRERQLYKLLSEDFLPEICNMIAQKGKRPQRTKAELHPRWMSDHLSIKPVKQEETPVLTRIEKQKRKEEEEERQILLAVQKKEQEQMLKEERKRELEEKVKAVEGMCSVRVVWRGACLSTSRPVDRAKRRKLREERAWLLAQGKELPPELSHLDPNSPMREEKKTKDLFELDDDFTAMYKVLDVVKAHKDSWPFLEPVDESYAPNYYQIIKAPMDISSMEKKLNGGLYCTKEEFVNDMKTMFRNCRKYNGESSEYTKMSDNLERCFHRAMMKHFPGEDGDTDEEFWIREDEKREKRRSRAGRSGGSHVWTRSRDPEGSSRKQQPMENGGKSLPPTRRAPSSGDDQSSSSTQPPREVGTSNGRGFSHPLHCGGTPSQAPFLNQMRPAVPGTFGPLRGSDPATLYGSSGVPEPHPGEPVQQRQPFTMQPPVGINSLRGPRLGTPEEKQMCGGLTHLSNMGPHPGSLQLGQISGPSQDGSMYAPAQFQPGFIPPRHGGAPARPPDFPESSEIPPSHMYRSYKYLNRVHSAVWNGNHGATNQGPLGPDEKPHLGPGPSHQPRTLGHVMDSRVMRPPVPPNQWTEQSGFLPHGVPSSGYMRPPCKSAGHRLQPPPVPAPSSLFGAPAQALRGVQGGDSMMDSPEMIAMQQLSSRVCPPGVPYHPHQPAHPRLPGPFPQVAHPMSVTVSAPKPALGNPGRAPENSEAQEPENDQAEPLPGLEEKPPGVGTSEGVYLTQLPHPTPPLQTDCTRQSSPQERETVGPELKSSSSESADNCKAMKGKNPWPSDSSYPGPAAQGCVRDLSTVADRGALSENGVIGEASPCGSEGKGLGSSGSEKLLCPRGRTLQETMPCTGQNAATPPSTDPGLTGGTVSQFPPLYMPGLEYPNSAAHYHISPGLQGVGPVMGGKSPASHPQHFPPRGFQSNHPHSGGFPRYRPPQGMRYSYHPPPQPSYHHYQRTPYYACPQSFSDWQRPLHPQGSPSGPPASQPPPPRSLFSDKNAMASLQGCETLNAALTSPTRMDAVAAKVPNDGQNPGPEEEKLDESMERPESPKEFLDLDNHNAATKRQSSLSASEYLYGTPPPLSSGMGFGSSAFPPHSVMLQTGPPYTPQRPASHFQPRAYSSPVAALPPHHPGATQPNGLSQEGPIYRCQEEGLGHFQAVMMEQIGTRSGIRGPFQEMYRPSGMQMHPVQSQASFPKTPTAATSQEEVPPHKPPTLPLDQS

[4] = Ratio of unbound concentration in rat brain to plasma at 250 mg/kg measured after 3 hrs postdose; format: ADME, organism-based; conditions: read-out: K(p,uu,brain)
[5] = molecular target: Histone acetyltransferase p300 (Homo sapiens, UniProt Q09472); assay: Displacement of biotinylated histone H3K14 peptide ligand from human recombinant His-tagged P300 measured after 10 mins by TR-FRET assay
[6] = Cmax in CD-1 mouse at 1 mg/kg, iv or 5 mg/kg, po by LC-MS/MS method; format: ADME, organism-based; conditions: in vivo
Method in brief: (§2)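 Female CD-1 mice, 6–9 weeks, n = 3 per route. Dosed 1 mg/kg i.v. in PEG400/water (35/65) or 5 mg/kg p.o. as a suspension in 0.5% methylcellulose, 0.2% Tween 80. Serial tail-nick blood sampled to 24 h, diluted in EDTA-water. Parent drug measured by non-validated LC-MS/MS after acetonitrile precipitation with an indomethacin internal standard.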

[7] = molecular target: Bromodomain-containing protein 4 (Homo sapiens, UniProt O60885); assay: Displacement of biotinylated histone H3K14 peptide ligand from human recombinant His-tagged BRD4 bromodomain-2 measured after 10 mins by TR-FRET assay
[8] = Cmax in beagle dog at 1 mg/kg, iv or 5 mg/kg, po by LC-MS/MS method; format: ADME, organism-based, Canis lupus familiaris; conditions: in vivo
Method in brief: (§3)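 Non-naïve male beagle dogs, n = 3 per route. Dosed 1 mg/kg i.v. in EtOH/PEG400/water (20/15/65) or 5 mg/kg p.o. in 0.5% methylcellulose, 0.2% Tween 80; oral groups fasted overnight until 4 h post-dose. Peripheral blood taken pre-dose to 24 h and processed to K2EDTA plasma. Analysed by non-validated LC-MS/MS.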

[9] = Half life in beagle dog at 1 mg/kg, iv or 5 mg/kg, po by LC-MS/MS method; format: ADME, organism-based, Canis lupus familiaris; conditions: in vivo; method in brief: as §3
[10] = Protein binding in mouse plasma at 5 uM incubated for 4 hrs measured by LC-MS/MS method; format: ADME, cell-free; conditions: read-out: PPB (converted)
[11] = Clearance in cynomolgus monkey at 1 mg/kg, iv or 5 mg/kg, po by LC-MS/MS method; format: ADME, organism-based, Macaca fascicularis; conditions: in vivo; method in brief: as §1
[12] = Protein binding in human plasma at 5 uM incubated for 4 hrs measured by LC-MS/MS method; format: ADME, cell-free; conditions: read-out: PPB (converted)
[13] = molecular target: Nucleosome-remodeling factor subunit BPTF (Homo sapiens, UniProt Q12830); assay: Displacement of biotinylated histone H3K14 peptide ligand from recombinant His-tagged BPTF (unknown origin) measured after 10 mins by TR-FRET assay
[14] = Cmax in Sprague-Dawley rat at 1 mg/kg, iv or 5 mg/kg, po by LC-MS/MS method; format: ADME, organism-based; conditions: in vivo
Method in brief: (§4)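 Male Sprague-Dawley rats, 6–9 weeks, n = 3 per route. Dosed 1 mg/kg i.v. in PEG400/water (35/65) or 5 mg/kg p.o. in 0.5% methylcellulose, 0.2% Tween 80; oral groups fasted overnight until 4 h post-dose. Catheter blood sampled 0.033–24 h into K2EDTA and spun to plasma. Analysed by non-validated LC-MS/MS.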

CREB-binding protein = CREB-binding protein (Homo sapiens, UniProt Q92793); assay: Displacement of biotinylated histone H3K14 peptide ligand from human recombinant His-tagged CBP measured after 10 mins by TR-FRET assay
[15] = Clearance in beagle dog at 1 mg/kg, iv or 5 mg/kg, po by LC-MS/MS method; format: ADME, organism-based, Canis lupus familiaris; conditions: in vivo; method in brief: as §3
[16] = molecular target: Transcription initiation factor TFIID subunit 1 (Homo sapiens, UniProt P21675); assay: Displacement of biotinylated histone H3K14 peptide ligand from human recombinant His-tagged TAF1 bromodomain-1 measured after 10 mins by TR-FRET assay
Chain of Transcription initiation factor TFIID subunit 1 (P21675 whole entry): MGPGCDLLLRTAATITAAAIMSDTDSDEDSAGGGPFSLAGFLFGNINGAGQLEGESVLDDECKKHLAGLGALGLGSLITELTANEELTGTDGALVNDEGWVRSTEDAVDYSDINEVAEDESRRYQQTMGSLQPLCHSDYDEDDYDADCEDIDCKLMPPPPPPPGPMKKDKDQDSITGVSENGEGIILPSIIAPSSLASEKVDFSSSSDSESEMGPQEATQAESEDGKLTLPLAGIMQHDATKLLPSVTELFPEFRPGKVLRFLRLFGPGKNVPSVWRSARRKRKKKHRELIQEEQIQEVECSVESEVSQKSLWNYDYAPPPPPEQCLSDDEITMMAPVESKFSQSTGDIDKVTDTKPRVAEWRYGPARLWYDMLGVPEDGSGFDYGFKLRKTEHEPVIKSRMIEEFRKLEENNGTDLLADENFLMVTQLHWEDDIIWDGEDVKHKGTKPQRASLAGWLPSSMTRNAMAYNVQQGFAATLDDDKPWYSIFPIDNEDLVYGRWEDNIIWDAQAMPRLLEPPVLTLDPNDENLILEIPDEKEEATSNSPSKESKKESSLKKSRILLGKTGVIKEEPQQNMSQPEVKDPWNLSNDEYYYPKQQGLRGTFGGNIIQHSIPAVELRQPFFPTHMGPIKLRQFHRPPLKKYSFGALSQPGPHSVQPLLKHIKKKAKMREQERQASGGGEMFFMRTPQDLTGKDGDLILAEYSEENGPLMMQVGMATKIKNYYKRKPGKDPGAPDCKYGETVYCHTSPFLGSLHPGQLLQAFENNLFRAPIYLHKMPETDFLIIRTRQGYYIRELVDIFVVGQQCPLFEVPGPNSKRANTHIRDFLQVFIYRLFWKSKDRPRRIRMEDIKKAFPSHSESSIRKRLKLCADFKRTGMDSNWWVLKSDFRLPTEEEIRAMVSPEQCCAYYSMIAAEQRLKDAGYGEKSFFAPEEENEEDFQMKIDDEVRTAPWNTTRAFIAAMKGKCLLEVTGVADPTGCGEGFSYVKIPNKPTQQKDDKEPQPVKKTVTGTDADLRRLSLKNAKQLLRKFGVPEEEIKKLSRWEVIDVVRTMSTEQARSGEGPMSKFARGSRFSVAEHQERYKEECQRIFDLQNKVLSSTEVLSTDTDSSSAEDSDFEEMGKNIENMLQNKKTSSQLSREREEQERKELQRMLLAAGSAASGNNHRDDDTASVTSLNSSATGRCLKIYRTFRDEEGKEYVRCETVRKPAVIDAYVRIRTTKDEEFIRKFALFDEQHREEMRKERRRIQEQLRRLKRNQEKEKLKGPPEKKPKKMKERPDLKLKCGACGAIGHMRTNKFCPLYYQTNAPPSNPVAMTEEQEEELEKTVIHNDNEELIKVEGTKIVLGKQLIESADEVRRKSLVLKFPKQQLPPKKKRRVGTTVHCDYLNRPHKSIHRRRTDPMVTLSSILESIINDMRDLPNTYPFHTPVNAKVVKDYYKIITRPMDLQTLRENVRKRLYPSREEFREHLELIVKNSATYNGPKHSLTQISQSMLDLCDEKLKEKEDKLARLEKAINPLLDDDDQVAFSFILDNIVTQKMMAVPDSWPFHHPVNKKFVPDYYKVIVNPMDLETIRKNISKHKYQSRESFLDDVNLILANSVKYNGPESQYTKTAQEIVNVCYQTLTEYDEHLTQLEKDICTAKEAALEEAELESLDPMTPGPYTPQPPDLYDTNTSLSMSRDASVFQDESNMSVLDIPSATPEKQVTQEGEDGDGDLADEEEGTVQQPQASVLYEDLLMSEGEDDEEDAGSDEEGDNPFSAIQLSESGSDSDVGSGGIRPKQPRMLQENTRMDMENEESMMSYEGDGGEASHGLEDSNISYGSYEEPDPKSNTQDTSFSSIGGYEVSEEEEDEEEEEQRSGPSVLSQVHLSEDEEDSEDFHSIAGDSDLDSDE

[17] = Half life in CD-1 mouse at 1 mg/kg, iv or 5 mg/kg, po by LC-MS/MS method; format: ADME, organism-based; conditions: in vivo; method in brief: as §2
[18] = Oral bioavailability in Sprague-Dawley rat at 5 mg/kg by LC-MS/MS method; format: ADME, organism-based; conditions: in vivo; method in brief: as §4
[19] = Clearance in Sprague-Dawley rat at 1 mg/kg, iv or 5 mg/kg, po by LC-MS/MS method; format: ADME, organism-based; conditions: in vivo; method in brief: as §4
[20] = Oral bioavailability in CD-1 mouse at 5 mg/kg by LC-MS/MS method; format: ADME, organism-based; conditions: in vivo; method in brief: as §2
[21] = AUClast in Sprague-Dawley rat at 1 mg/kg, iv or 5 mg/kg, po by LC-MS/MS method; format: ADME, organism-based; conditions: in vivo; method in brief: as §4
[22] = Clearance in CD-1 mouse at 1 mg/kg, iv or 5 mg/kg, po by LC-MS/MS method; format: ADME, organism-based; conditions: in vivo; method in brief: as §2
[23] = molecular target: Bromodomain-containing protein 9 (Homo sapiens, UniProt Q9H8M2); assay: Displacement of biotinylated histone H3K14 peptide ligand from human recombinant His-tagged BRD9 measured after 10 mins by TR-FRET assay
Chain of Bromodomain-containing protein 9 (Q9H8M2 whole entry): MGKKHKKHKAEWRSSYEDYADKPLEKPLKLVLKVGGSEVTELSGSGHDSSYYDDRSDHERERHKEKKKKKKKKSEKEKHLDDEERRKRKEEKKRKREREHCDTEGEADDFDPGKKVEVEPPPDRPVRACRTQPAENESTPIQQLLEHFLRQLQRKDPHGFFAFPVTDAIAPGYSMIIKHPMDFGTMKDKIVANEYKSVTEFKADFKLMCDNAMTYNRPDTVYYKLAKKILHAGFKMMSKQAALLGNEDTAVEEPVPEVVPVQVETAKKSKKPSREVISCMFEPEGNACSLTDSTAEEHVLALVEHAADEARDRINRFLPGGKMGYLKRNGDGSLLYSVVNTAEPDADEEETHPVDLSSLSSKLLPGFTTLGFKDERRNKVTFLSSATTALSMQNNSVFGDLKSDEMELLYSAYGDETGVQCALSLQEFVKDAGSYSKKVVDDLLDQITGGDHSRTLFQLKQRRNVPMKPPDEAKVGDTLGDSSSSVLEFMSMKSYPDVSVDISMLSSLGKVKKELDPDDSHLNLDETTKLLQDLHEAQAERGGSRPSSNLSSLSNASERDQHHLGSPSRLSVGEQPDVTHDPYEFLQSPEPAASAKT

[24] = Protein binding in rat plasma at 5 uM incubated for 4 hrs measured by LC-MS/MS method; format: ADME, cell-free; conditions: read-out: PPB (converted)
Homo sapiens = organism: Homo sapiens; assay: Selectivity ratio of IC50 for human recombinant His-tagged BRD4 bromodomain-1 to IC50 for human recombinant His-tagged P300
Mus musculus [25] = assay: In vivo inhibition of CBP in human MOLM16 cells xenografted in C.B-17 SCID beige mouse assessed as suppression of MYC transcript levels at 10 mg/kg administered via oral gavage […] measured 2 hrs post last dose by real time-PCR method relative to control; format: functional
Method in brief: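 MOLM-16 subcutaneous xenografts in SCID beige mice received single oral doses of 3–30 mg/kg (n=3/group). Tumors were taken at time points from 2 to 24 h. MYC transcript was measured in tumor RNA by one-step TaqMan qRT-PCR with ACTB as housekeeping gene. Results are given relative to vehicle-treated animals by the comparative Ct method.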

Mus musculus [26] = assay: Toxicity in C.B-17 SCID beige mouse xenografted with human MOLM-16 cells assessed as decrease in body weight at 3 to 30 mg/kg administered via oral gavage as bid for 21 days measured during compound dosing; conditions: in vivo

CC(=O)N1CCc2c(c(N3CCCc4cc(-c5cnn(C)c5)c(C(F)F)cc43)nn2C2CCOCC2)C1
bioavailability [1]: 39% | Papp A→B at 3 h, 10 µM [2]: 15 ×10⁻⁶ cm/s | IC50 [3]: 14 µM | Kp uu at 3 h [4]: 0.43 | IC50 [5]: 0.0013 µM | Cmax [6]: 4.2 µM | IC50 [7]: > 20 µM | Cmax [8]: 5.1 µM | half-life [9]: 4.2 h | fraction unbound at 4 h, 5 µM [10]: 0.08 | clearance [11]: 7.4 mL/min/kg | fraction unbound at 4 h, 5 µM [12]: 0.16 | IC50 [13]: > 20 µM | Cmax [14]: 3.2 µM | IC50 (CREB-binding protein): 0.0011 µM | clearance [15]: 4.6 mL/min/kg | IC50 [16]: > 20 µM | half-life [17]: 1.1 h | bioavailability [18]: 93% | clearance [19]: 16 mL/min/kg | bioavailability [20]: 72% | AUC(0-t) [21]: 9.4 µM·h | clearance [22]: 8.8 mL/min/kg | IC50 [23]: > 20 µM | fraction unbound at 4 h, 5 µM [24]: 0.12

CNC(=O)N1CCc2c(c(N3CCCc4cc(-c5cnn(C)c5)c(C(F)F)cc43)nn2C2CCOCC2)C1
bioavailability [1]: 28% | Papp A→B at 3 h, 10 µM [2]: 19 ×10⁻⁶ cm/s | IC50 [3]: > 20 µM | Kp uu at 3 h [4]: 0.02 | IC50 [5]: 0.0012 µM | Cmax [6]: 23 µM | Ratio IC50 (Homo sapiens): 4250 | Cmax [8]: 8.3 µM | half-life [9]: 4.7 h | fraction unbound at 4 h, 5 µM [10]: 0.06 | clearance [11]: 18 mL/min/kg | fraction unbound at 4 h, 5 µM [12]: 0.16 | IC50 [13]: > 20 µM | Cmax [14]: 4.1 µM | clearance [15]: 4.8 mL/min/kg | Imax (Mus musculus [25]): 87% | IC50 [16]: > 20 µM | half-life [17]: 1.4 h | bioavailability [18]: 37% | clearance [19]: 3.8 mL/min/kg | %max (Mus musculus [26]): 3.7% | bioavailability [20]: 73% | AUC(0-t) [21]: 16 µM·h | clearance [22]: 5.2 mL/min/kg | IC50 [23]: > 20 µM | fraction unbound at 4 h, 5 µM [24]: 0.06

— ChEMBL document CHEMBL4052814, “GNE-781, A Highly Advanced Potent and Selective Bromodomain Inhibitor of Cyclic Adenosine Monophosphate Response Element Binding Protein, Binding Protein (CBP)” (J Med Chem, 2017)
